SMILES strings stand for the structures. About 1,200 (1.8%) of roughly 65,000 compounds were called active.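 The calls were made as follows: active = activation above the mean activation of all tested compounds plus 3 SD (cut at about 50% in these data); inactive = the rest.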 The full list was thinned out, with actives kept by preference.

The target of this experiment is Steroidogenic factor 1 (Homo sapiens) (UniProt Q13285). In words: activators of human SF-1, primary screen, cell-based, CHO-K1, Gal4-SF-1 LBD, luciferase luminescence (AID 522). The following applies: CHO-K1 Gal4-SF-1 LBD luciferase reporter; at 10 µM; hits give high values; % increase over DMSO SF-1-specific signal. In short, it runs like this: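 Material: CHO-K1 cells with Gal4–hSF-1 LBD chimera plus Gal4-driven luciferase / Input: 4,000 CHO-K1 cells per well / Incubation: compound exposure 20 h at 37 °C / Signal: luminescence read 15 min after SteadyLite luciferase reagent, after room-temperature equilibration / Read-out: percent activation versus DMSO / Benchmarks: DMSO negative control and −SF1 background wells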
Steroidogenic factor 1 (Homo sapiens), sequence (Q13285 whole entry, looked up, the tested form may be a part): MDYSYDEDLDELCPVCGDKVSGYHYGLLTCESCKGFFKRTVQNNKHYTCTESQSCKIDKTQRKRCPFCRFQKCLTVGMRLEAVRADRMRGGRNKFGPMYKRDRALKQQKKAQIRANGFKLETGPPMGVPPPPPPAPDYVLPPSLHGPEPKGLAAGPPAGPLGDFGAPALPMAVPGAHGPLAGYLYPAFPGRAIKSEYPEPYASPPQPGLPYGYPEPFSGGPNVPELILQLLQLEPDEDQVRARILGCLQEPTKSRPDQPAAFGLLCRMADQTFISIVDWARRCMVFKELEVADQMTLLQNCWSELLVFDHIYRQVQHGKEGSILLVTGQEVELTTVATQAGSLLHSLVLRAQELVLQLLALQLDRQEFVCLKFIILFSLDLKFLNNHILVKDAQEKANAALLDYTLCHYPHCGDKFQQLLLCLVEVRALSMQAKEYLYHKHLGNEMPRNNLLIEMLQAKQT
Background: In a reporter assay the amount or activity of a reporter protein is the signal.
For the molecule `Cc1ccc(C(=O)Nc2nnc(-c3ccncc3)s2)o1`, the activation is 21.8% (inactive). As for `CCc1nnc(NC(=O)c2cccs2)s1`, the figure is 50% (active); as for `CCOc1ccccc1Nc1nnc(SCC(=O)Nc2cc(C)on2)s1`, -12.5% (inactive); as for `CC(C)NS(=O)(=O)c1ccc(NC(=O)c2cccnc2)cc1`, 33.9% (inactive). The value for `Cn1c2c(c(=O)n(C)c1=O)C(c1ccc(O)cc1)Nc1ccccc1O2` (stereo not given) was -0.7% (inactive); that for `CC(=NCC1CCCO1)c1c(O)[nH]c(=O)[nH]c1=O` (stereo not given) was 12.9% (inactive); that for `Cn1c(=NC(=O)C2CC2)sc2cc(F)cc(F)c21` was -2% (inactive).

With `Cc1ccc(F)cc1NC(=O)Cc1nn(C)c(=O)c2ccccc12`, the activation was -42.9% (inactive). As for `COc1ccccc1NC(=O)c1ccc(C)s1`, the figure is 50.1% (active).

As to `COc1ccc(NS(=O)(=O)c2ccc(NC(=O)C(C)(C(F)(F)F)C(F)(F)F)cc2)nn1`, the activation is -13.6% (inactive).

`CCN(CC)c1ccc(C(=O)OCC(=O)c2ccco2)cc1`: the activation is 53.6% (active).

Consider `COc1ccc(-c2cc(C(=O)NC(C(=O)O)C(C)C)c(C)o2)cc1OC` (stereo not given), for which the activation is 56.5% (active). As to `CCN(CCCCOC(=O)c1ccc(OC)c(OC)c1)C(C)Cc1ccc(OC)cc1` (stereo not given), the activation was -10.3% (inactive). The value for `CCOC(=O)c1cnc(SCC(=O)NCc2ccco2)nc1N` was 19.1% (inactive). The value for `CCN(C(=O)CSc1ncn[nH]1)c1cccc2ccccc12` was 16.4% (inactive); that for `CC(=O)c1ccc(NC(=O)N[C@@H](Cc2ccccc2)C(=O)O)cc1` was -21% (inactive); that for `CCOC(=O)c1nnn(CC(=O)Nc2cccc(F)c2)c1C(=O)OCC` was 2.1% (inactive). In the case of `Cc1cccc(NC(=O)COc2ccccc2C)n1`, the activation was -19.2% (inactive).

For the molecule `Cn1c(COc2ccc(Cl)cc2)nc2ccccc2c1=O`, the activation was 45% (inactive). Consider `O=C(C1CCC(C(=O)N2CCCC2)CC1)N1CCCC1` (stereo not given), for which the activation is -2.5% (inactive).

The values are drawn from PubChem BioAssay AID522 (The Scripps Research Institute Molecular Screening Center, 2006).
